Assay results taken from publication PMC7357868 (ACS chemical biology, 2019).

Experiments:
hpol κ = biological target: T1, hpol κ (Homo sapiens, UniProt Q9UBT6); experiment: Gel-based primer extension assay; format: biochemical; conditions: 10 μM IAG-10, 1 nM hpol κ
T1 sequence (Q9UBT6 19-526): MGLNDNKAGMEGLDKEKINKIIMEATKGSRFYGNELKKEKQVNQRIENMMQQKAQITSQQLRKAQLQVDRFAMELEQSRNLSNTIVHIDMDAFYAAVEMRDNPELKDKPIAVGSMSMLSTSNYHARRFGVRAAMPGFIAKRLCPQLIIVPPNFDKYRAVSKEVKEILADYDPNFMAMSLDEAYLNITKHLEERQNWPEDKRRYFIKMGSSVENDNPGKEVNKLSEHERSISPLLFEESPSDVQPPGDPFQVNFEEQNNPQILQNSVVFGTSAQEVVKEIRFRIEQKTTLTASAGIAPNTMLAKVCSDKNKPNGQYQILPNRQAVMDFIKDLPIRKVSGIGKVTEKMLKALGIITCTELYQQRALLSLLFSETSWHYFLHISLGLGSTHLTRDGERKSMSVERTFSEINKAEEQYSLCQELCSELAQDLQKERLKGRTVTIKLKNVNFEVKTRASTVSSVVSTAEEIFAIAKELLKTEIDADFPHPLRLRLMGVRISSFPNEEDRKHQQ

hpol η = biological target: T2, hpol η (Homo sapiens, UniProt Q9Y253); experiment: Gel-based primer extension assay; format: biochemical; conditions: 10 μM IAG-10, 2 nM hpol η
T2 sequence (Q9Y253 1-437): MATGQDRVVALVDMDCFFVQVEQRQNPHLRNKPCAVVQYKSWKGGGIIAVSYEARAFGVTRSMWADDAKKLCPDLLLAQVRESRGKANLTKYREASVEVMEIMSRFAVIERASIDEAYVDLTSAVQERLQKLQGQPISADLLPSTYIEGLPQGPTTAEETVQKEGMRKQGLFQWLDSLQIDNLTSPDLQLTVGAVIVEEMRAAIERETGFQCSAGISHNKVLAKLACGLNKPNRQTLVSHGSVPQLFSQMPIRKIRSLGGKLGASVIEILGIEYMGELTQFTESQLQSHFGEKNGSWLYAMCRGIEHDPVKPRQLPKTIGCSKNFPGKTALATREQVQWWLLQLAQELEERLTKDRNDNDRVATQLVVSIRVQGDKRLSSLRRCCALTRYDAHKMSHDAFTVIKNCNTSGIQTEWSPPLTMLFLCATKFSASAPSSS

hpol ι = biological target: T3, hpol ι (Homo sapiens, UniProt Q9UNA4); experiment: Gel-based primer extension assay; format: biochemical; conditions: 10 μM IAG-10, 10 nM hpol ι
T3 sequence (Q9UNA4 1-446): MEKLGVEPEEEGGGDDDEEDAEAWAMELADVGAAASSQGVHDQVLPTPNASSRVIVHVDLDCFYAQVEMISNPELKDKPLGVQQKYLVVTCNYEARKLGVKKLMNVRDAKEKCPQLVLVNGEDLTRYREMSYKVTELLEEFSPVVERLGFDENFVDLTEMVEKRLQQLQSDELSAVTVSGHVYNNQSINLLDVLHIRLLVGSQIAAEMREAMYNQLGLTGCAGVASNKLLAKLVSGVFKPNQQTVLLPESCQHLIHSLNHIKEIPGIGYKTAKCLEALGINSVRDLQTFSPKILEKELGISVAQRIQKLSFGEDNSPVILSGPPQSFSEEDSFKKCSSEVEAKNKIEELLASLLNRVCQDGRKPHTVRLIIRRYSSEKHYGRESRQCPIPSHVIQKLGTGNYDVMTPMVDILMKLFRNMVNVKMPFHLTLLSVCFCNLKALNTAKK

hRev1 = biological target: T4, hRev1 (Homo sapiens, UniProt Q9UBZ9); experiment: Gel-based primer extension assay; format: biochemical; conditions: 10 μM IAG-10, 10 nM hRev1
T4 sequence (Q9UBZ9 330-833): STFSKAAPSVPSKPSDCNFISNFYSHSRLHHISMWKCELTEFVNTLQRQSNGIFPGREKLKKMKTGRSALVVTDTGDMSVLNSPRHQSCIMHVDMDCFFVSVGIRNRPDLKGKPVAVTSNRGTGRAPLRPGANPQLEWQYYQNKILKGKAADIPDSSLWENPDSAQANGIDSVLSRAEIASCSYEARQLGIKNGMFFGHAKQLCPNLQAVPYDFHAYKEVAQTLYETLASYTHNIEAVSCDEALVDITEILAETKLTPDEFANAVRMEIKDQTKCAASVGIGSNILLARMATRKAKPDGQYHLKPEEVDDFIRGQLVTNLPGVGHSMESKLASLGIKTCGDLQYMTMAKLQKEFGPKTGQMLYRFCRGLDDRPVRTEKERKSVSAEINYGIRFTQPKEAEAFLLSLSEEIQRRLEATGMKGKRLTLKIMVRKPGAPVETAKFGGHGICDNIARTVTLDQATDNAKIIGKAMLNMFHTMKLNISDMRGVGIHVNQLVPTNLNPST

hpol β = hpol β (Homo sapiens, UniProt P06746); experiment: TAMRA strand-displacement selectivity assay, X-family pol; format: biochemical; conditions: 10 μM IAG-10, 1 nM hpol β
hpol λ = biological target: T5, hpol λ (Homo sapiens, UniProt Q9UGP5); experiment: as above; format: biochemical; conditions: 10 μM IAG-10, 10 nM hpol λ
T5 sequence (Q9UGP5 251-575 limits assumed): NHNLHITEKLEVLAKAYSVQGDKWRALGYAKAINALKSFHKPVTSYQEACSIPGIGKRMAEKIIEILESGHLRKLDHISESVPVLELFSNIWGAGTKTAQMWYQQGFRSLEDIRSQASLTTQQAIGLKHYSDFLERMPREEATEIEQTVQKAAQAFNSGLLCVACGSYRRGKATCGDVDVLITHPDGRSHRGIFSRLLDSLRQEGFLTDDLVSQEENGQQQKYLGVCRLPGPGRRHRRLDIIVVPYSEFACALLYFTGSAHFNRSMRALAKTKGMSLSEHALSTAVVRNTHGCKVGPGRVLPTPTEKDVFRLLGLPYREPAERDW

[1] = tested on: hpol κ-proficient HAP-1 cells; experiment: Clonogenic survival assay; format: cell-based, human
[2] = tested on: hpol κ-deficient HAP-1 cells; experiment: Clonogenic survival assay; format: cell-based, human
[3] = tested on: hpol κ-deficient HAP-1 cells; experiment: supF mutagenesis assay; format: cell-based, human; conditions: 1 μM IAG-10, 24 h
In short: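 HAP-1 cells at ~80% confluency (IMDM, 10% FBS) lipofected for 24 h with pSP189 supF plasmid (10 μg per 10 cm dish), ±1 μM test compound. Plasmid was unmodified or pretreated with 100 mM MMS (HEPES pH 7.5, RT, 1 h). Recovered plasmid DpnI-digested, electroporated into E. coli MBM7070, plated on ampicillin/IPTG/X-gal. Mutation frequency = white/(blue + white); ≥10 000 colonies per condition; biological triplicate, mean ±SD.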

Cl.[H]/N=C(\N)NN=Cc1cn(C(=O)c2cccc3ccccc23)c2ccc(Cl)cc12 [IAG-10, (E)-2-((1-(1-naphthoyl)-5-chloro-1H-indol-3-yl)-methylene)hydrazine-1-carboximidamide hydrochloride]
polymerase activity in presence of compound (hpol κ): only hpol κ was inhibited
polymerase activity in presence of compound (hpol η): only hpol κ was inhibited
polymerase activity in presence of compound (hpol ι): only hpol κ was inhibited
polymerase activity in presence of compound (hRev1): only hpol κ was inhibited
polymerase activity in presence of compound (hpol β): only hpol κ activity was inhibited
polymerase activity in presence of compound (hpol λ): only hpol κ activity was inhibited
colony formation ([1]; 0.5 μM IAG-10 alone): does not impair colony formation
colonies formed relative to untreated cells ([1]; 250 μM TMZ + 0.5 μM IAG-10 cotreatment, 1 h, 10 days culture): ~ 40%
colony formation ([2]; 0.5 μM IAG-10 alone): does not impair colony formation
colony forming ability, cotreatment over TMZ alone ([2]; TMZ + 0.5 μM IAG-10): did not show any significant reduction
mutation frequency, control or MMS-damaged DNA [3]: did not alter the mutation frequency
